SMILES strings stand for the structures. The source made the active and inactive calls. No cut-off for these calls is given here.

The values below come from ChEMBL document CHEMBL3407395, “Synthesis, characterization, and optimization for in vivo delivery of a nonselective isopeptidase inhibitor as new antineoplastic agent” (J Med Chem, 2015).

For assay [1], the system named is A549. Nature of the assay: Induction of cell death in human A549 cells assessed as accumulation of poly-ubiquitinated proteins at 10 uM after 48 hrs by immunoblot assay. The format is functional, cell-based. The method in brief:
(§1)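 A549 cells grown in normal or A375-conditioned medium, treated with 10 µM. Immunoblots probed poly-ubiquitin accumulation, p53 stabilization and Noxa induction.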
For orientation: In western blotting, separated proteins are transferred to a membrane and probed.

Assay [2] has as its system U-87 MG. The assay can be described thus: Induction of necrosis in human U87MG cells at 0.6 to 10 uM after 24 hrs by trypan blue assay. Particulars: U-87MG ATCC. The format is functional, cell-based. The method in brief: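 U87MG cells treated 24 h at the indicated concentrations. Death scored as percent trypan blue-positive cells. Caspase activity measured in parallel with a rhodamine 110 bis-(N-Z-DEVD amide) fluorogenic substrate and read in relative fluorescence units.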

Assay [3] addresses T1, Ubl carboxyl-terminal hydrolase 18 (Homo sapiens, UniProt Q9UMW8).
T1 sequence (Q9UMW8 whole entry): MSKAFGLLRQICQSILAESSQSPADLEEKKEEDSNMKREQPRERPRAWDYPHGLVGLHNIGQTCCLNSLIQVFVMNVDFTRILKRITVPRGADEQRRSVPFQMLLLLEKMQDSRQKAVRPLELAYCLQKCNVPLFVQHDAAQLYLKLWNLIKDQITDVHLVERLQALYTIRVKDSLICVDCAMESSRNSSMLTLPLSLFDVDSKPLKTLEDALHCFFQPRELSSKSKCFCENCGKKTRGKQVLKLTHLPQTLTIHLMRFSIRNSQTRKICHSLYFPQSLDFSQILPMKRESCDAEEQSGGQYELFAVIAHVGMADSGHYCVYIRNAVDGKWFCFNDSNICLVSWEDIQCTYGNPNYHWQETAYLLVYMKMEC
Nature of the assay: Inhibition of recombinant human USP18 (16 to 372 aa) expressed in Sf9 cells using ISG15-AMC as substrate preincubated for 30 mins before substrate addition measured after 60 mins by fluorescence assay.

Assay [4] has as its system T98G. The assay can be described thus: Induction of cell death in human T98G cells at 4.2 to 18.4 uM after 24 hrs by trypan blue assay in presence of zVAD-fmk. The assay is classed as functional, cell-based.
Assay [5] can be described thus: Cytotoxicity against human Hep3B cells after 48 hrs by resazurin assay. The assay is classed as functional, cell-based, Hep 3B2.
The subject of assay [6] is A-375. The assay can be described thus: Cytotoxicity against human A375 cells after 48 hrs by resazurin assay. The assay is classed as functional, cell-based. Particulars: A-375, 48 h. Background: Alamar Blue is a resazurin reagent that responds to reducing activity.
Assay [7] has as its system A549. The assay can be described thus: Induction of cell death in human A549 cells assessed as accumulation of Noxa at 1 to 5 uM after 24 hrs by immunoblot assay. The format is functional, cell-based. The gist of the method:
(§2)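 A549 cells dosed at three levels (2.5, 5, 10 µM or 1, 2.5, 5 µM depending on inhibitor); lysates made after 24 h. Immunoblots probed poly-ubiquitin, p53 and Noxa, quantified by densitometry; mean of two experiments.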

Assay [8] can be described thus: Cytotoxicity against human MIAPaCa2 cells after 48 hrs by resazurin assay. The format is functional, cell-based. Particulars: MIA PaCa-2, 48 h.
Assay [9] has as its system T98G. The assay can be described thus: Induction of apoptosis in human T98G cells assessed as caspase activation at 0.6 to 10 uM after 24 hrs by rhodamine-based fluorescence assay. The format is functional, cell-based. The method in brief:
(§3)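 U87MG or T98G cells exposed 24 h to the listed concentrations. Caspase activity was read as relative fluorescence units from the rhodamine 110 bis-(N-Z-L-aspartyl-L-glutamyl-L-valyl-aspartic acid amide) fluorogenic substrate.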

Assay [10] concerns A549. The assay can be described thus: Induction of cell death in human A549 cells assessed as stabilization of p53 at 2.5 to 10 uM after 24 hrs by immunoblot assay. The assay is classed as functional, cell-based. The method in brief: as §2
Assay [11] has as its system HT-29. Nature of the assay: Cytotoxicity against human HT-29 cells after 48 hrs by resazurin assay. The assay is classed as functional, cell-based. Particulars: HT-29, 48 h.
The target in assay [12] is T2, Ubiquitin carboxyl-terminal hydrolase 2 (Homo sapiens) (UniProt O75604).
T2 sequence (whole entry): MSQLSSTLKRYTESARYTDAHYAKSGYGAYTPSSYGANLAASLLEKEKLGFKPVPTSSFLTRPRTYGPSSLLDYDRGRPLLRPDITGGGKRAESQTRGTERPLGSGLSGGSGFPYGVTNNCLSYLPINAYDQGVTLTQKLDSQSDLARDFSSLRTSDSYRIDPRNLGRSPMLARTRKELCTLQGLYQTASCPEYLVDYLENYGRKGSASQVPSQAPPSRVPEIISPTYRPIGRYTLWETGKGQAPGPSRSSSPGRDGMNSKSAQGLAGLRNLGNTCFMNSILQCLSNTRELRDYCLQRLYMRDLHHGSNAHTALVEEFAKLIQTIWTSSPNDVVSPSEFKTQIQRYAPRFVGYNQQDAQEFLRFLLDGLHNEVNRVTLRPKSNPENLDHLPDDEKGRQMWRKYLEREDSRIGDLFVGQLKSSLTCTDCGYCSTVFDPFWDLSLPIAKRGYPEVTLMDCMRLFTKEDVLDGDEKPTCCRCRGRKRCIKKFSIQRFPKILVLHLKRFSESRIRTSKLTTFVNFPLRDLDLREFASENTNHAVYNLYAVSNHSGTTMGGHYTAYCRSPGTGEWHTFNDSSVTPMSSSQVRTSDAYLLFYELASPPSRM
The assay can be described thus: Inhibition of USP2 catalytic domain (unknown origin) expressed in bacteria using Ub-AMC as substrate preincubated for 30 mins before substrate addition measured after 60 mins by fluorescence assay. The method in brief: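 Purified isopeptidase activity was measured with ubiquitin-AMC as fluorogenic substrate; IC50 was derived from inhibition.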

Assay [13] concerns T98G. The assay can be described thus: Induction of necrosis in human T98G cells at 0.6 to 10 uM after 24 hrs by trypan blue assay. The assay is classed as functional, cell-based. The gist of the method:
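T98G cells exposed 24 h to the listed concentrations. Cell death was scored as percent of trypan blue-positive cells.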

For assay [14], the system named is A-375. Nature of the assay: Induction of cell death in human A375 cells assessed as Noxa induction at 10 uM after 24 hrs by immunoblot assay. The format is functional, cell-based.
The test system of assay [15] is A-375. Nature of the assay: Induction of cell death in human A375 cells assessed as accumulation of poly-ubiquitinated proteins at 10 uM after 24 hrs by immunoblot assay. The assay is classed as functional, cell-based.
Assay [16] relates to A549. The assay can be described thus: Induction of cell death in human A549 cells assessed as accumulation of Noxa at 10 uM after 48 hrs by immunoblot assay. The assay is classed as functional, cell-based. The gist of the method:
as §1

The target of assay [17] is T3, Ubl carboxyl-terminal hydrolase 18 (Homo sapiens) (UniProt Q9UMW8).
T3 sequence (whole entry): T1 sequence (Q9UMW8 whole entry)
The assay can be described thus: Inhibition of USP18 (unknown origin) expressed in human A549 cells coexpressing ISG15-GFP assessed as reduction in free GFP at 2.5 to 10 uM after 24 hrs by immunoblot assay. The assay is classed as cell-based.

Assay [18] relates to HT-29. The assay can be described thus: Induction of cell death in human HT-29 cells at 2.5 to 10 uM after 48 hrs by trypan blue assay. The assay is classed as functional, cell-based.
Assay [19] relates to A-375. The assay can be described thus: Induction of cell death in human A375 cells assessed as stabilization of p53 at 10 uM after 24 hrs by immunoblot assay. The format is functional, cell-based.
For a further assay, the system named is U-87MG ATCC. The assay can be described thus: Induction of cell death in human U87MG cells at 4.2 to 18.4 uM after 24 hrs by trypan blue assay in presence of zVAD-fmk. The assay is classed as functional, cell-based.
The subject of assay [20] is U-87 MG. The assay can be described thus: Induction of apoptosis in human U87MG cells assessed as caspase activation at 0.6 to 10 uM after 24 hrs by rhodamine-based fluorescence assay. The format is functional, cell-based. Particulars: U-87MG ATCC. The method in brief: as §3
Assay [21] has as its system A549. Nature of the assay: Induction of cell death in human A549 cells at 2.5 to 10 uM after 48 hrs by trypan blue assay. The assay is classed as functional, cell-based. The method in brief: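 A549 or A375 cells treated 48 h with 2.5–10 µM. Cell death was scored by trypan blue exclusion as a function of concentration.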
The subject of assay [22] is A549. Nature of the assay: Induction of cell death in human A549 cells at 10 uM after 24 to 72 hrs by trypan blue assay. The assay is classed as functional, cell-based. The gist of the method: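 A549 cells given 10 µM for 24–72 h. Cell death was scored by trypan blue at each time point.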

Usually IC50 stands for the concentration needed to halve the response being measured. As for `O=C1/C(=C/c2ccc([N+](=O)[O-])cc2)CC(O)C/C1=C\c1ccc([N+](=O)[O-])cc1` (stereo not drawn), the result in the assay on A549 [1], in the assay with U-87 MG [2], with A549 [7], in the assay on T98G [9], in the assay on A549 [10] and with T98G [13] was Active. The result with A-375 [14], in the assay with A-375 [15], with A549 [16], with HT-29 [18], with A-375 [19] and in the assay on U-87MG ATCC was Active. The result with U-87 MG [20], with A549 [21] and in the assay on A549 [22] was Active. For the same molecule, the concentration for half-maximal inhibition (IC50) in assay [3] is 21.2 µM; in assay [5] it was 8.5 µM; with A-375 [6], 6.1 µM; in [8] it was 35.2 µM; with HT-29 [11], 7.6 µM. Further, the outcome in the assay on T98G [4] was inactive. In addition, in assay [12], the inhibition entry was “inactive”. For the same molecule, in [17], the inhibition result was “Active”.
